MIN6 prolif – inducers of beta-cell replication in MIN6 cells; proliferation, % at 10 µM; actives 0.29% (n = 330,000); AID 2380; MIN6 cells proliferation, ATPlite luminescence, 48 h; cells starved in 0.2% serum; 100% = growth in 10% serum;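 active = compounds whose signal lies at least 3.5 SD above the mean of all wells on their plate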;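 note: 0% = DMSO-treated cells in low-serum medium and 100% = 10% serum control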
Granule exo inh – lytic granule exocytosis inhibition. inhibition, % at 10 µM. actives 0.66% (n = 360,000). TALL-104 LAMP-1 surface exposure, flow cytometry; cells stimulated with thapsigargin and PMA. AID 651702;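 active = inhibition above about 55%, limit read from the data; inconclusive = no clear call, values can overlap the other calls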
MPTP inh – blocks calcium-induced mitochondrial swelling; AID 602449; isolated mouse mitochondria, Ca2+ swelling absorbance, 30 min; inhibition, % at 10 µM; actives 1.4% (n = 360,000);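 active = inhibition of 50% or more, scaled per plate between neutral and stimulator controls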;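 note: 0% = DMSO wells given calcium and 100% = 1 mM EGTA wells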
UBC13 polyUb – human UBC13 polyubiquitination inhibition; P61088; UBC13 polyubiquitin chain formation, TR-FRET; actives 0.47% (n = 330,000); inhibition, % at 20 µM; in the data active = inhibition above about 45%, passing the limit was not always enough; inconclusive = no clear call, values can overlap the other calls
Target sequence (P61088 whole entry, looked up): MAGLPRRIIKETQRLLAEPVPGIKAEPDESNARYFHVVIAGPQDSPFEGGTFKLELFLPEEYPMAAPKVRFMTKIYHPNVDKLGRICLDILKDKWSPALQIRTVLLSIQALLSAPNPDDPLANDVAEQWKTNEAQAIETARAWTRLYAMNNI
Apaf-1 inh – human Apaf-1 inhibition; reconstituted apoptosome caspase-3 activity, DEVD-Rh110 fluorescence; AID 489030; O14727; inhibition, % at 20 µM; actives 0.71% (n = 330,000); active = inhibition of at least 40% at 20 µM;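 note: plate controls were DMSO wells for no effect and DEVD-CHO caspase inhibitor wells for full effect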
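System: reconstituted apoptosome with Apaf-1, cytochrome c, caspase-9, procaspase-3, dATP; Signal: Rh110 fluorescence intensity; Schedule: 30 min compound preincubation, 50 min activation, room temperature; Reagent: cytochrome c trigger plus (Z-DEVD)2-Rh110 caspase-3 substrate.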
hiPSC survival – increases survival of single human iPS cells. hiPSC single-cell survival, ATPlite luminescence; 100% = ROCK inhibitor wells, 0% = DMSO. survival enhancement, % at 20 µM. actives 0.044% (n = 360,000); in the data active = survival enhancement above about 18%;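 note: cells exposed to compounds for 16 hours before the ATP read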
Rh123 counter – Rhodamine 123 counter-screen of mitochondrial pore hits; isolated mitochondria, membrane potential, Rhodamine 123 fluorescence; AID 624504; inhibition, % at 10 µM; shares compounds with MPTP inh; actives 78% (n = 5,000); in the data active = inhibition above about 22%;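 note: 0% = DMSO vehicle and 100% = positive control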
MPTP swell DR – MPTP inhibition, dose response swelling confirmation. shares compounds with MPTP inh. isolated mitochondria swelling, absorbance. IC50, µM. actives 58% (n = 780). AID 651561; in the data active = IC50 below about 20 µM
MPTP counter DR – counter-screen for mitochondrial permeability transition pore inhibitors, dose response. shares compounds with MPTP inh. isolated mitochondria counterscreen, fluorescence read-out. IC50, µM. actives 49% (n = 780); in the data active = IC50 below about 80 µM
* = called active by the depositor; i = inactive; ? = inconclusive; . = not tested or not shown. A selection: hits, their analogues and other compounds. The true share with any hit is near 3%.

SMILES	MIN6 prolif	Granule exo inh	MPTP inh	UBC13 polyUb	Apaf-1 inh	hiPSC survival	Rh123 counter	others
O=C(CC1SC(=Nc2ccc(OC(F)F)cc2)N(CCC2=CCCCC2)C1=O)Nc1ccccc1F (stereo not drawn)	-6	3	96*	8	6	-1	72*
N#CC(=C1C=C(Br)C(=NO)C=C1Cl)c1cccc2ccccc12	.	0	76*	.	.	-4	57*
CS(=O)(=O)NNC(=O)Cn1nnc(-c2ccc(OCc3ccccc3Cl)cc2)n1	-3	-4	8	-13	-9	0	.
O=C(Cn1cc(C(F)(F)F)ccc1=O)N1CCc2ccccc2C1	5	-1	1	6	-10	1	.
CN1C(=O)/C(=C/c2ccc(OCc3ccc(F)cc3)cc2)NC1=S	-3	11	4	0	10	0	.
CC(C)(C)[C@@H]1COC(=O)[C@H](Cc2ccc(F)cc2)CC/C=C\C[C@@H](CC(=O)N(CCO)Cc2ccccc2)C(=O)N1	-5	-8	0	-15	19	-1	.
CC(=O)c1ccc(NC(=S)NC(NC(=O)c2ccco2)C(Cl)(Cl)Cl)cc1 (stereo not drawn)	-3	4	14	4	13	0	.
COc1ccc(C)cc1NC(=O)CC(O)(C(F)(F)F)C(F)(F)F	1	0	8	-3	3	1	.
Cc1ccccc1OCC(=O)N1N=C(C(F)(F)F)CC1(O)C(C)(C)C (stereo not drawn)	0	3	17	3	17	0	.
CCC(C)NC(=O)c1cc(-c2ccccc2O)on1 (stereo not drawn)	0	-4	53*	10	-1	0	1	MPTP swell DR=i;MPTP counter DR=>80
CCN(CC)S(=O)(=O)c1cc(C)ccc1NC(=S)Nc1cccnc1	-2	-1	53*	2	8	0	88*
O=c1[nH]c(=O)n(-c2ccc(F)cc2)c2c1C(C(F)(F)F)(C(F)(F)F)N=C(c1ccc(F)cc1)N2	0	12	100*	-24	1	-1	85*
CCCN1CCC(N(CCc2ccccc2)Cc2ccccc2)CC1	-2	51	1	7	-10	0	.
COc1ccc(N2CCN(C(=O)CN(c3cccc(OC)c3)S(=O)(=O)c3ccccc3)CC2)cc1	-2	4	0	2	15	0	.
CNC(=S)N/N=C/c1cc(Br)cc(Br)c1O	0	2	88*	-22	-2	-1	60*
COC(=O)/C=C1/SC(=Nc2ccc(Cl)c(Cl)c2)NC1=O	-3	19	58*	-20	4	1	25*
COc1ccc(/C=N/NC(=O)c2cc(Br)ccc2O)cc1Cn1cc(Cl)cn1	-5	-4	68*	4	18	0	53*
CCOC(=O)c1c(NC(=O)CSc2nnc(-c3cccnc3)o2)sc(C(C)=O)c1C	-4	1	75*	-13	8	-2	7	MPTP swell DR=i;MPTP counter DR=13*
N#Cc1c(NC(=O)CSc2nc(N)cc(=O)[nH]2)sc2c1CCCCCC2	-2	-5	83*	4	1	0	59*
CC(C)(C)Cc1c(-c2ccc(F)cc2)nc2ccc(Cl)cn12	.	5	0	.	.	0	.
Cc1onc(-c2c(F)cccc2Cl)c1C(=O)Nc1cc(S(=O)(=O)N2CCCCC2)ccc1O	.	7	84*	.	.	-1	84*
CCOC(=O)c1cc(NC(=O)Nc2ccc(Br)cc2)c(C)nc1C	-2	-2	74*	18	16	2	70*
COC(=O)C[C@H]1C=C[C@@H](NS(=O)(=O)c2ccccc2)[C@@H](CO)O1	.	-2	-2	.	.	.	.
CCCCCCCCN1[C@@H](CC(=O)O)c2cc(C(F)(F)F)ccc2S1(=O)=O	-8	1	3	-7	1	-1	.
COc1ccc(C(=O)CSc2nc3ccc([N+](=O)[O-])cc3[nH]2)cc1	-4	-3	99*	-25	23	0	86*
SMILES	MIN6 prolif	Granule exo inh	MPTP inh	UBC13 polyUb	Apaf-1 inh	hiPSC survival	Rh123 counter	others
COc1ccc(S(=O)(=O)Nc2ccc(F)c(F)c2)cc1C(=O)N1CCOCC1	-2	-8	0	-3	-2	2	.
COc1ccc(CCN(C)C(=O)Cc2ccc(-c3ccccc3)cc2)cc1OC	-4	-12	64*	-10	24	0	72*
CC1CCCN(C(=S)SCC(=O)c2cc(Br)cc(Br)c2O)C1 (stereo not drawn)	-6	0	59*	-12	5	-1	32*
Cc1ccc(NC(=O)CSc2ccccc2)cc1S(=O)(=O)N1CCCCC1	4	0	0	8	9	1	.
CN1CCN(/N=C/c2ccc(-c3ccccc3)cc2)CC1	4	-6	70*	8	4	-2	-11
COc1ccc([C@H]2CC(=O)C=C(c3ccc(CNC(=O)OC(C)(C)C)cc3)C2)cc1	-7	-10	71*	-9	16	-1	80*
Cc1cc(C)nc(SCC(=O)N/N=C\C(Br)=C\c2ccccc2)n1	-6	0	71*	-3	1	-5	66*
CCOC(=O)c1ccc(S(=O)(=O)N2CCN(S(=O)(=O)CC)CC2)cc1	-2	-2	60*	-9	10	3	-1	MPTP swell DR=>100;MPTP counter DR=>80
CC1=C(C(=O)Nc2ccc([N+](=O)[O-])cc2)C(c2cccc(C(F)(F)F)c2)NC(=S)N1c1ccccc1 (stereo not drawn)	-6	2	75*	-5	18	-1	89*
COc1ccc(-c2ocnc2C(=O)NCc2nn(-c3ccccc3)nc2C)cc1	-4	7	98*	5	4	0	87*
CN(CC(=O)Nc1ccc(F)cc1)C(=O)COC(=O)c1nc(Cl)ccc1Cl	.	-1	-1	.	.	-1	.
C#CCOCCOCCOCCNc1nc(N2CCOCC2)nc(N2CCN(C(=O)[C@H]([C@@H](C)CC)n3cc(CCCN=C(N)N)nn3)CC2)n1	-5	1	0	15	3	1	.
Cc1ccc(S(=O)(=O)N2[C@@H](c3cccc(Cl)c3)C(C(=O)OC(C)(C)C)=CC[C@H]2c2cccc(Cl)c2)cc1	.	2	1	.	.	-1	.
CCC[C@H]1CN(c2ccccc2)C(=O)[C@@H]1CC(=O)Nc1ccc(Br)cc1	.	-3	0	.	.	-2	.
CC(C)Sc1cc(N2CCOCC2)nc(-c2ccccc2)n1	-3	7	50*	1	17	2	-9	MPTP swell DR=>100;MPTP counter DR=77*

Bioassay records deposited in PubChem by several laboratories.
